Measurements gathered from unrelated publications.
Each line is one published result; the experiments were not run side by side.
CHRM1: Muscarinic acetylcholine receptor M1 (CHRM1, Homo sapiens, UniProt P11229)
MDM2: E3 ubiquitin-protein ligase Mdm2 (MDM2, Homo sapiens, UniProt Q00987)

CCc1cc(/C(C)=N/OCc2ccc(C3CCCCC3)c(C(F)(F)F)c2)ccc1CN1CC(C(=O)O)C1 has an IC50 of > 1.1 µM (Cytochrome P450 3A4 (CYP3A4, Homo sapiens, UniProt P08684); enzyme activity, inhibitor; human, liver microsomes; 20 min, midazolam probe).
Cc1cc(N2CCNCC2)nc2ccccc12 gave a Ki of > 31.6 µM (CHRM1; ligand displacement, radioligand; cell membranes).
N#CC(CCN1CCC(N)CC1)(c1ccccc1)c1ccccc1 has an IC50 of > 100 µM (Potassium voltage-gated channel subfamily A member 3 (Kcna3, Mus musculus, UniProt P16390); ion current, inhibitor, patch clamp).
With CC(C)=CCC/C(C)=C/CC/C(C)=C/CSc1ccccc1C(=O)O the Ki was 0.11 µM (4,4'-diapophytoene synthase (Staphylococcus aureus, UniProt A9JQL9); enzyme activity, inhibitor).
N[C@@H](C[C@]1(C(=O)O)C[C@H]2OC[C@@H](O)[C@@H](O)[C@H]2O1)C(=O)O has a Ki of 1.4 µM (Glutamate receptor ionotropic, kainate 3 (Rattus norvegicus, UniProt P42264, T520A); ligand displacement, radioligand).
N[C@@H](CCP(=O)(O)O)C(=O)O gave an EC50 of 0.0589 µM (Metabotropic glutamate receptor 8 (Grm8, Rattus norvegicus, UniProt P70579); calcium signal, agonist).
CCCCN1CCC(COC(=O)c2cc(Cl)c(N)c3c2OCCO3)CC1 has a Ki of 0.0001 µM (5-hydroxytryptamine receptor 4 (HTR4, Homo sapiens, UniProt Q13639); ligand displacement, radioligand).
With CC(=O)N[C@H](C(=O)N[C@@H](CC(=O)O)C(=O)N[C@@H](CC(=O)O)C(=O)N[C@@H](Cc1ccccc1)C(=O)N[C@@H](CC(=O)O)C(=O)N[C@@H](CCCNC(=N)N)C(=O)N[C@H](C(=O)N[C@@H](Cc1c[nH]c2ccccc12)C(=O)N[C@@H](CCC(N)=O)C(=O)NCC(=O)N[C@@H](CC(C)C)C(=O)N[C@H](C(=O)NCC(=O)N[C@@H](CC(C)C)C(N)=O)C(C)C)C(C)C)C(C)C the Kd was 41 µM (MDM2; ligand displacement, FP).
Cc1cc(C)nc(Nc2ncc(C(=O)NCCc3c(C)[nH]c4ccccc34)cn2)c1 has an IC50 of 16 µM (Cytochrome P450 1A2 (CYP1A2, Homo sapiens, UniProt P05177); enzyme activity, inhibitor; human, liver microsomes).
With COc1cc([C@@H]2c3cc4c(cc3[C@@H](O[C@@H]3O[C@@H]5CO[C@@H](C)O[C@H]5[C@H](O)[C@H]3O)[C@H]3COC(=O)[C@H]23)OCO4)cc(OC)c1O the IC50 was 55 µM (Organic cation/carnitine transporter 2 (SLC22A5, Homo sapiens, UniProt O76082); transporter uptake, inhibitor, radiometric).
The IC50 of COc1cc(C(=O)N2CC[C@@H](O)[C@@H](N)C2)cc2nc(-c3cc4ccccc4n3CC3CC3)n(C)c12 is reported as 12.6 µM (CHRM1; calcium signal, antagonist, fluorescence).
For NCCCCCCNC(=O)c1ccc(NC(=O)c2ccc(CN(C(=O)c3ccc4c(c3)OCC(=O)N4)C3CC3)cc2)cc1, the DC50 was 0.35 µM (Histone-lysine N-methyltransferase NSD2 (NSD2, Homo sapiens, UniProt O96028); protein level, degrader).
CC(C)C[C@H](NC(=O)[C@H](Cc1ccccc1)NC(=O)c1cnccn1)B(O)O has an IC50 of 12.4 µM (Lysosomal Pro-X carboxypeptidase (PRCP, Homo sapiens, UniProt P42785); enzyme activity, inhibitor).
With CC(C)[C@@H]1NC(=O)[C@H](CO)NC(=O)[C@H](CO)NC(=O)[C@H](CO)N(C)C(=O)[C@H](CC(=O)O)NC(=O)[C@H](CO)NC(=O)[C@H](Cc2ccccc2)NC(=O)CSC[C@@H](C(=O)NCC(N)=O)NC(=O)[C@H](CC(N)=O)NC(=O)[C@H](CCCNC(=N)N)NC(=O)[C@H](C)NC(=O)[C@H](Cc2ccc(-c3ccccc3)cc2)NC(=O)[C@H](CC(N)=O)NC(=O)[C@@H]2CCCN2C1=O the Ki was > 8.06 µM (MDM2; ligand displacement, TR-FRET).
For CCc1nnc(NS(=O)(=O)c2ccc(NC(=S)NC(=O)/C=C/c3ccc(F)cc3)cc2)s1, the Kb was 0.0088 µM (Prostaglandin E2 receptor EP2 subtype (PTGER2, Homo sapiens, UniProt P43116); cAMP, antagonist, TR-FRET).
With CC[C@H](C)[C@H](NC(=O)[C@H](CCCNC(=N)N)NC(=O)[C@H](CCCCN)NC(=O)[C@@H]1CCCN1C(=O)[C@@H](N)CC(C)C)C(=O)N[C@@H](C)C(=O)O the Kd was 48 µM (N-terminal Xaa-Pro-Lys N-methyltransferase 1 (Homo sapiens, UniProt Q9BV86); binding, ITC; pH 7.5).
